In publication PMC3755765 (ChemMedChem, 2013):
Converted amounts (≈) assume the structure as drawn. “And” between values parts separate entries of the source, which are not always exact repeats. Identical values can stand only once. Like-named read-outs stand apart in the source and are kept apart here.

How the values were obtained:
[1] = system: T. gondii tachyzoites; test: Parasite tissue culture assay: inhibition of T. gondii tachyzoites in HFF; format: cell-based, Toxoplasma gondii; conditions: for Activity in the parasite-based assay: T. gondii tachyzoites; for MIC50 / IC50: Toxoplasma gondii
[2] = target: T1, TgENR (Toxoplasma gondii, UniProt Q6UCJ9); test: TgENR enzyme assay; format: biochemical; conditions: for inhibition at 1 µM: read-out: Cpd. conc. [1 μM]/% Inh.: percentage of inhibition of TgENR; for TgENR IC50 fold lower than that of analog 9c: 38 and 54 nM vs 130 nM; for Activity in the enzyme-based assay: purified TgENR
T1 sequence (Q6UCJ9 28-417): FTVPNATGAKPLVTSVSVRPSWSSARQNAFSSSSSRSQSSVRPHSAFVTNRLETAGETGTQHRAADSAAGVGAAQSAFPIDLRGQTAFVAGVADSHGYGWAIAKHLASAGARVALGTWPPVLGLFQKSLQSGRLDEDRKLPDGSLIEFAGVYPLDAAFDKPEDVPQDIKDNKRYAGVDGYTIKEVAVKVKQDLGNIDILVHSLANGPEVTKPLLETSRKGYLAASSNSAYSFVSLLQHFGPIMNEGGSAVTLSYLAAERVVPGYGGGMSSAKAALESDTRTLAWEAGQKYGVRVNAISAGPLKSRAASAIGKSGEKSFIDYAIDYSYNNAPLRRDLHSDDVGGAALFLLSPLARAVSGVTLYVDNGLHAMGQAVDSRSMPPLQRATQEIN

[3] = system: Human Foreskin Fibroblasts (HFF); test: Toxicity for host cells; conditions: for Parasite tissue culture assay HFF (HFF toxicity): human foreskin fibroblasts, highest concentration tested 10 μM
[4] = system: P. falciparum strain D6 (CDC/Sierra Leone); test: Malaria SYBR Green I-based fluorescence assay, strain D6; format: cell-based; conditions: Plasmodium falciparum, D6, 72 h, read-out: SYBR Green D6 IC50
Procedure, shortened: (§1)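 Late-ring or early-trophozoite parasites at 0.3% starting parasitemia and 2% hematocrit were added to plates predosed with quadruplicate 12-point two-fold dilutions in DMSO (final […]), with mefloquine as reference. Plates were incubated 72 h at 37°C under 5% CO2/5% O2/90% N2, lysed with Tris/EDTA/Triton X/saponin buffer with SYBR Green I (final 10x), kept dark 24 h at RT, and read as RFU. A chloroquine batch control at 2000 ng/ml validated each run.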

[5] = system: P. falciparum strain TM91C235 (WRAIR, Thailand, chloroquine resistant); test: Malaria SYBR Green I-based fluorescence assay, strain TM91C235; format: cell-based; conditions: Plasmodium falciparum, 72 h, read-out: SYBR Green C235 IC50
Procedure, shortened: as §1

[6] = 72 h, read-out: Parasite tissue culture assay MIC50

Compound	Activity in the parasite-based assay [1]	MIC50 [1, 6]	inhibition at 1 µM [2]	Parasite tissue culture assay HFF (HFF toxicity) [3]	Activity in the enzyme-based assay [2]	also measured
Cc1cc(C(=O)NCc2ccc(Oc3ccc(Cl)cc3O)c(Cl)c2)no1 [Compound 37a, N-[3-Chloro-4-(4-chloro-2-hydroxyphenoxy)benzyl]-5-methyl-1,2-oxazole-3-carboxamide]	activity comparable to or better than that of triclosan	5 µM (≈ 1.97 µg/mL)	88%	–	–	–
C[Si](C)(C)c1cc(-c2ccc(Oc3ccc(Cl)cc3Cl)c(O)c2)no1 [Compound 20c, 2-(2,4-Dichlorophenoxy)-5-[5-(trimethylsilyl)-1,2-oxazol-3-yl]phenol]	–	7 µM (≈ 2.76 µg/mL)	25%	> 10 µM	–	–
O=C(c1ccc(Oc2ccc(Cl)cc2Cl)c(O)c1)N1CCOCC1 [Compound 30c, [4-(2,4-Dichlorophenoxy)-3-hydroxyphenyl](morpholin-4-yl)methanone]	–	> 10 µM	43%	>10 µM	–	IC50 [4]: > 2 µg/mL; IC50 [5]: > 2 µg/mL
Oc1cc(Cl)ccc1Oc1ccc(Cn2cc(-c3ccccc3)nn2)cc1Cl [Compound 16b, 5-Chloro-2-[2-chloro-4-[(4-phenyl-1H-1,2,3-triazol-1-yl)methyl]phenoxy]phenol]	activity comparable to or better than that of triclosan	1 µM (≈ 0.412 µg/mL)	82%	>10 µM	–	–
Oc1cc(CNc2ccccc2)ccc1Oc1ccc(Cl)cc1Cl [Compound 39a, 2-(2,4-Dichlorophenoxy)-5-[(phenylamino)methyl]phenol]	–	10 µM (≈ 3.6 µg/mL)	96%	>10 µM	–	IC50 [4]: 4.56 µM and 1.64 µg/mL; IC50 [2]: 130 nM; IC50 [5]: > 2 µg/mL
Oc1cc(Cn2cc(-c3ccccc3)nn2)ccc1Oc1ccc(Cl)cc1Cl [Compound 9b, 2-(2,4-Dichlorophenoxy)-5-[(4-phenyl-1H-1,2,3-triazol-1-yl)methyl]phenol]	inactive	> 10 µM	93%	> 10 µM	–	IC50 [2]: 54 nM; TgENR IC50 fold lower than that of analog 9c [2]: ~2 fold
COc1cc(Cn2cc(CCO)nn2)ccc1Oc1ccc(Cl)cc1Cl [Compound 8d, 2-[1-[4-(2,4-Dichlorophenoxy)-3-methoxybenzyl]-1H-1,2,3-triazol-4-yl]ethanol]	lack of activity	> 10 µM	12%	> 10 µM	lack of activity	–
CCCCc1cc(-c2ccc(Oc3ccc(Cl)cc3Cl)c(O)c2)no1 [Compound 20a, 5-(5-Butyl-1,2-oxazol-3-yl)-2-(2,4-dichlorophenoxy)phenol]	completely inactive	> 10 µM	59%	> 10 µM	completely inactive	–
Oc1cc(Cl)ccc1Oc1ccc(-c2cc(-c3ccccc3)on2)cc1Cl [Compound 24b, 5-Chloro-2-[2-chloro-4-(5-phenyl-1,2-oxazol-3-yl)phenoxy]phenol]	–	10 µM (≈ 3.98 µg/mL)	88%	>10 µM	–	IC50 [2]: 28 nM
CCCCc1cc(-c2ccc(Oc3ccc(Cl)cc3O)c(Cl)c2)no1 [Compound 24a, 2-[4-(5-Butyl-1,2-oxazol-3-yl)-2-chlorophenoxy]-5-chlorophenol]	–	8 µM (≈ 3.03 µg/mL)	92%	>10 µM	–	IC50 [2]: 18 nM
CCCCCCNCc1ccc(Oc2ccc(Cl)cc2O)c(Cl)c1 [Compound 41a, 5-Chloro-2-[2-chloro-4-[(hexylamino)methyl]phenoxy]phenol]	activity comparable to or better than that of triclosan	1 µM (≈ 0.368 µg/mL)	25%	>10 µM	completely inactive	–
Oc1cc(Cl)ccc1Oc1ccc(CNc2ccccc2)cc1Cl [Compound 41b, 5-Chloro-2-[2-chloro-4-[(phenylamino)methyl]phenoxy]phenol]	–	> 10 µM	94%	>10 µM	–	–
O=C(NCc1ccc(Oc2ccc(Cl)cc2O)c(Cl)c1)c1cc(-c2ccccc2)on1 [Compound 37b, N-[3-Chloro-4-(4-chloro-2-hydroxyphenoxy)benzyl]-5-phenyl-1,2-oxazole-3-carboxamide]	–	> 10 µM	80%	–	–	–
CCCCCCNCc1ccc(Oc2ccc(Cl)cc2Cl)c(O)c1 [Compound 39c, 2-(2,4-Dichlorophenoxy)-5-[(hexylamino)methyl]phenol]	activity comparable to or better than that of triclosan	3 µM (≈ 1.1 µg/mL)	16%	–	completely inactive	IC50 [4]: 2.75 µM and 0.857 µg/mL; IC50 [5]: > 2 µg/mL
Oc1cc(-c2cc(-c3ccccc3)on2)ccc1Oc1ccc(Cl)cc1Cl [Compound 20b, 2-(2,4-Dichlorophenoxy)-5-(5-phenyl-1,2-oxazol-3-yl)phenol]	completely inactive	> 10 µM	40%	> 10 µM	completely inactive	–
CCCCc1cn(Cc2ccc(Oc3ccc(Cl)cc3Cl)c(O)c2)nn1 [Compound 9a, 5-[(4-Butyl-1H-1,2,3-triazol-1-yl)methyl]-2-(2,4-dichlorophenoxy)phenol]	inactive	> 10 µM	94%	> 10 µM	–	IC50 [2]: 38 nM; TgENR IC50 fold lower than that of analog 9c [2]: approximately 3 fold
Cc1cc(C(=O)NCc2ccc(Oc3ccc(Cl)cc3Cl)c(O)c2)no1 [Compound 33, N-[4-(2,4-Dichlorophenoxy)-3-hydroxybenzyl]-5-methyl-1,2-oxazole-3-carboxamide]	–	10 µM (≈ 3.93 µg/mL)	96%	–	–	–
O=C(NCc1ccc(Oc2ccc(Cl)cc2O)c(Cl)c1)c1ccc2cc(O)ccc2c1 [Compound 37d, N-[3-Chloro-4-(4-chloro-2-hydroxyphenoxy)benzyl]-6-hydroxynaphthalene-2-carboxamide]	–	–	89%	–	Reasonable activity	IC50 [1, 6]: > 10000 nM
N#Cc1ccc(Oc2ccc(Cl)cc2Cl)c(O)c1 [Compound 27, 4-(2,4-Dichlorophenoxy)-3-hydroxybenzonitrile]	–	2 µM (≈ 0.56 µg/mL)	97%	> 10 µM	–	–
CCCCc1cn(Cc2ccc(Oc3ccc(Cl)cc3O)c(Cl)c2)nn1 [Compound 16a, 2-[4-[(4-Butyl-1H-1,2,3-triazol-1-yl)methyl]-2-chlorophenoxy]-5-chlorophenol]	–	0.25 µM (≈ 0.0981 µg/mL)	90%	>10 µM	–	IC50 ([1]; read-out: IC50 (MIC50) against Toxoplasma gondii tachyzoites): 250 nM; TgENR IC50 fold higher than that of 16c ([2]; 43 vs 26 nM): 1.6 fold; Toxicity to the host cells [3]: without apparent toxicity to the host cells
